TLR4 MyD88 comp: inhibitors of TLR4-MyD88 association in cells, primary screen, cell-based, HeLa CL3-4, BLA complementation, FRET ratio | 200,000 compounds, 0.18% hits | HeLa CL3-4 TLR4/MyD88 BLA complementation | inhibition, % at 8.4 µM | Toll-like receptor 4 (Homo sapiens) + Myeloid differentiation primary response protein …; in the data active = inhibition above about 25%;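 note: 0% = vehicle and 100% = reference inhibitor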
Target sequence (O00206 whole entry, looked up): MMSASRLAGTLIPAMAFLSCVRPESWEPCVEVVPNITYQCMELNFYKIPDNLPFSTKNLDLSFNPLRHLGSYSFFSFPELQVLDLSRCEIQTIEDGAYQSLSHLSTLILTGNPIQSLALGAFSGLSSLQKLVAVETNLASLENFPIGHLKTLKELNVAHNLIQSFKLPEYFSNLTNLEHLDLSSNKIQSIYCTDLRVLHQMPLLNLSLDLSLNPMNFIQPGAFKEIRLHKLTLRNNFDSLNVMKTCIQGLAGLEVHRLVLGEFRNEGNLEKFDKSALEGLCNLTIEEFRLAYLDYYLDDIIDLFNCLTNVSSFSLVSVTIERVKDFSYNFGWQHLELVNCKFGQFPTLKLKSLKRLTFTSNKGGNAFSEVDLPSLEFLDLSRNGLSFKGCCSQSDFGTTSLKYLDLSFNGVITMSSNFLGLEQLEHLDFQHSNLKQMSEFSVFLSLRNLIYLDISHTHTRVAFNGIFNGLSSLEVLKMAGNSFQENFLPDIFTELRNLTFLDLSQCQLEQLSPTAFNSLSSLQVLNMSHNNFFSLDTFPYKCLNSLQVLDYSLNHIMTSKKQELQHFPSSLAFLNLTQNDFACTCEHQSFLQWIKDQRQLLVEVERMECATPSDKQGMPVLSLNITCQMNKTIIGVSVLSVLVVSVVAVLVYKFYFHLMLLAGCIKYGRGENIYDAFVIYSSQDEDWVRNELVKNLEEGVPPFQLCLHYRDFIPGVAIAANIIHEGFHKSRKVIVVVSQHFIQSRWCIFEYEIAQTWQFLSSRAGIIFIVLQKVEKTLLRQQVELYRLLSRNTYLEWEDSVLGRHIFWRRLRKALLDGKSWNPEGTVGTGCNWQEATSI
Target sequence (Q99836 whole entry, looked up): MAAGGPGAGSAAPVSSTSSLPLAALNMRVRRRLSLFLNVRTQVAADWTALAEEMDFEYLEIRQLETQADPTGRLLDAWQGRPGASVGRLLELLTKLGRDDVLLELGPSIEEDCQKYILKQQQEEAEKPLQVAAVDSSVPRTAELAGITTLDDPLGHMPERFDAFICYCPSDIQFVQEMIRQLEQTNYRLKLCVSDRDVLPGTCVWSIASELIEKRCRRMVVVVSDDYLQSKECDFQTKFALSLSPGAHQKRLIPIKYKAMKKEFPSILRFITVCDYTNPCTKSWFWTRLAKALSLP
CHOP inhibitor: inhibitors of CHOP promoter induction, primary screen, cell-based, unfolded protein response, luciferase reporter; CHO-K1 CHOP-promoter luciferase, tunicamycin-induced, 15-18 h; inhibition, % at 10 µM; 220,000 compounds, 3.8% hits; AID 2732, 2010;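 active = compounds that reduced the stress-induced luciferase reporter signal by more than about 70% of percent inhibition, limit read from the data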;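 note: 0% = tunicamycin plus vehicle and 100% = wells without tunicamycin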
XBP1 UPR activ: activators of adaptive XBP1 UPR arm, primary screen, cell-based, CHO-XBP1 luciferase reporter, luminescence, uHTS | 330,000 compounds, 0.33% hits | IRE1-XBP1 UPR activation; percent of tunicamycin response, DMSO as zero | activation, % at 20 µM;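 active = versus positive control, 20 µM dose yields 30% or more activation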;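 note: 100% = tunicamycin at 10 µg/mL and 0% = DMSO only wells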
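Test system: CHO-XBP1 luciferase reporter cells | Buffer or medium: Serum-containing F12 medium, 10% FBS | Schedule: 6 h compound exposure at 37 °C, 5% CO2 | Detection: Steady-Glo luciferase glow luminescence, 10 min after reagent addition | Read-out basis: Activation, % of tunicamycin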
NOD2-RIPK2 inh: NOD2-RIPK2 binding disruptors in cells, primary screen, fluorescence, CHO cells, BLA complementation | Receptor-interacting serine/threonine-protein kinase 2 (Homo sapiens), O43353 | CCF4 ratio | inhibition, % at 4.98 µM | 360,000 compounds, 0.38% hits | AID 624267, 2012; in the data active = inhibition above about 21%;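 note: 0% = vehicle only and 100% = reference blocker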
CHOP UPR activ: activators of apoptotic CHOP UPR arm, primary screen, cell-based, CHO-CHOP luciferase reporter, luminescence, uHTS; AID 449763, 2010; activation, % at 10 µM; UPR activation; percent of tunicamycin response over DMSO baseline; 330,000 compounds, 0.34% hits;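 active = at 10 µM dose, activation of 40% or more, normalized to positive control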;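 note: 100% = tunicamycin at 10 µg/mL and 0% = DMSO alone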
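Dosing – one dose, 10 µM in 0.5% DMSO · System – CHO-CHOP cells, stable luciferase reporter of PERK-eIF2a-CHOP signalling · Input – 500 cells/well · Control set – tunicamycin 10 µg/mL final as positive, DMSO-only wells as negative · Timing – 6 h compound treatment, 37 °C · Measure – % activation vs tunicamycin · Technique – luminescence read with Steady-Glo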
TLR9-MyD88 block: inhibitors of TLR9-MyD88 association in cells, primary screen, cell-based, CHO, BLA complementation, fluorescence | Toll-like receptor 9 (Homo sapiens) + Myeloid differentiation primary response protein … | CCF4 FRET ratio | inhibition, % at 4.98 µM | 340,000 compounds, 0.21% hits;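 active = inhibition above the mean over all tested compounds plus 3 SD, cut at about 21% in these data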;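 note: 0% = DMSO only wells and 100% = clavulanate BLA inhibitor control wells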
Active calls of the source: *. This is one part of a sample in which hits are shown more often than they occur.

For COc1ccc(-c2cc(C3CCN(c4ccc(C(C)=O)cc4[N+](=O)[O-])CC3)[nH]n2)cc1 the results were TLR4 MyD88 comp -6.1, CHOP inhibitor 86.5*, XBP1 UPR activ 2.8, NOD2-RIPK2 inh 3.6, CHOP UPR activ 4.8 and TLR9-MyD88 block -1.6.
For Cc1ccc2nc(-c3ccc(N)cc3)sc2c1 the results were CHOP inhibitor 78.1*, XBP1 UPR activ -5.4, NOD2-RIPK2 inh -8.3 and CHOP UPR activ -6.2.
`S=C(NCCSCc1ccccc1Cl)Nc1ccccc1` gave TLR4 MyD88 comp -6.7, CHOP inhibitor 71.4*, XBP1 UPR activ -4.5, NOD2-RIPK2 inh -0.5, CHOP UPR activ -0.3 and TLR9-MyD88 block 10.6.
For O=C(NC1CCCCC1)C1c2ccccc2OCC(=O)N1CCc1ccccc1 (stereo not drawn) the results were NOD2-RIPK2 inh -9.8.
O=C(Nc1ccc2c(c1)CCC2)c1ccc(F)cc1 was read as TLR4 MyD88 comp -0.2, CHOP inhibitor 41.9, XBP1 UPR activ -3.2, NOD2-RIPK2 inh -1.2, CHOP UPR activ 3.8 and TLR9-MyD88 block -9.9.
CCOc1ccc(CN(C)C(=O)c2ccc(S(=O)(=O)N(C)c3ccccc3OC)cc2)cc1 was read as XBP1 UPR activ -2.1, NOD2-RIPK2 inh -15.1, CHOP UPR activ 0.8 and TLR9-MyD88 block -1.7.
For Cc1cc(C(=O)NC(=S)Nc2cccc(NC(=O)C(C)C)c2)ccc1[N+](=O)[O-] the results were TLR4 MyD88 comp 8.5, CHOP inhibitor 80.6*, XBP1 UPR activ 0.7, NOD2-RIPK2 inh -2.5, CHOP UPR activ 1.7 and TLR9-MyD88 block 11.6.
COc1ccccc1C(=O)NCCC(=O)NCC(C)(C)N1CCOCC1 was read as XBP1 UPR activ -2.9, NOD2-RIPK2 inh -4.2, CHOP UPR activ -1.1 and TLR9-MyD88 block 2.4.
Screening O=C1c2ccccc2NC(c2ccc(Br)s2)N1O (stereo not drawn) returned XBP1 UPR activ 8.2 and CHOP UPR activ 4.1.
`CCCCCCC(=O)Nc1ccc(Br)cn1` gave CHOP inhibitor 22.8, XBP1 UPR activ 3.0, NOD2-RIPK2 inh -10.5, CHOP UPR activ 4.1 and TLR9-MyD88 block -3.0.
`O=C(CSc1nc(-c2ccccc2)c(-c2ccccc2)o1)Nc1nncs1` gave TLR4 MyD88 comp -3.1, CHOP inhibitor 71.6*, XBP1 UPR activ -1.5, NOD2-RIPK2 inh -3.3, CHOP UPR activ -2.0 and TLR9-MyD88 block 4.8.
CCn1c(=O)c(C(=O)Nc2ncccc2C)c(O)c2ccccc21 was read as TLR4 MyD88 comp 9.5, CHOP inhibitor 38.6, XBP1 UPR activ 1.0, NOD2-RIPK2 inh 5.2, CHOP UPR activ 0.9 and TLR9-MyD88 block 0.2.
Screening COc1ccc(C(=O)NCCS(=O)(=O)N(C)C2CCCCC2)cc1 returned XBP1 UPR activ -2.4, NOD2-RIPK2 inh 9.1, CHOP UPR activ -0.3 and TLR9-MyD88 block -0.4.
Screening CCCCc1nn(-c2cc(Cl)ccc2OC)c2c1C(=O)CC(C)(C)C2 returned TLR4 MyD88 comp -3.7, CHOP inhibitor 81.4*, XBP1 UPR activ -1.6, NOD2-RIPK2 inh 10.7, CHOP UPR activ 3.6 and TLR9-MyD88 block -3.1.
`COc1cccc(OCC(=O)NNC(=O)c2ccc(-c3ccccc3)cc2)c1` gave TLR4 MyD88 comp -11.1, CHOP inhibitor 80.2*, XBP1 UPR activ 1.3, NOD2-RIPK2 inh -2.5, CHOP UPR activ -0.3 and TLR9-MyD88 block -2.7.
Oc1c(CN2CCN(c3ccccc3)CC2)cc(Br)c2cccnc12 was read as CHOP inhibitor 89.1*, NOD2-RIPK2 inh -2.3 and TLR9-MyD88 block 15.3.
For Cc1cccc(/C=C2/SC(=O)N(Cc3ccccc3)C2=O)n1 the results were TLR4 MyD88 comp 0.2, CHOP inhibitor 92.9*, XBP1 UPR activ -0.2, NOD2-RIPK2 inh -3.4, CHOP UPR activ 4.0 and TLR9-MyD88 block -7.6.

Screening data deposited in PubChem by several laboratories.
